Assay outcomes (PubChem)
MrgX1 antagonist = blocks BAM8-22 activation of human MrgX1 receptor; Q96LB2; MRGX1-HEK293 calcium flux, Fluo-4, BAM8-22 antagonism; active compounds read low; B-score at 10 µM; 1.3% of 310,000 active;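 active = calcium-response B-score plate-corrected more than 3 library SD below zero, starting fluorescence within 5 deviations, no agonist response on first addition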;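 also: peak minus trough fluorescence over baseline after final BAM8-22 challenge near maximal dose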
Target sequence (Q96LB2 whole entry, looked up): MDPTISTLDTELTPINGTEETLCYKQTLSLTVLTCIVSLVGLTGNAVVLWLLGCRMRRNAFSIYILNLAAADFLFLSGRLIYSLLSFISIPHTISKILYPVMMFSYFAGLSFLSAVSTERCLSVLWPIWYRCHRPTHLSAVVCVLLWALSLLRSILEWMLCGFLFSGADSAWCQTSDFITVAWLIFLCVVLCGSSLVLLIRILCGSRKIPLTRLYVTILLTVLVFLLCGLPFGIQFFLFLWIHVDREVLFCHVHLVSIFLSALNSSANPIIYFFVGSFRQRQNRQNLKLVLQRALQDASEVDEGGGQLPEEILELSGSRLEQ
RGS4 pot = potentiators or activators of RGS4; HEK293 M3R/inducible RGS4, carbachol calcium flux Fluo4; active compounds read low; B-score at 10 µM; 0.92% of 310,000 active; AID 463111;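 active = B-score of the integrated calcium signal more than 4 SD below the library mean, with starting fluorescence not abnormally high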;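 also: negative B-score means reduced calcium response which marks RGS4 activation or potentiation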
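System – HEK293 FlpIn-TREx cells, stable M3R, doxycycline-inducible RGS4 · Reagent – ECmax carbachol challenge · Times – compound preincubation 20 min at room temperature before agonist · Technique – Fluo4 fluorescence kinetic imaging of calcium · Measure – B score of integrated Fluo4 ratio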
MrgX1 PAM = allosterically activates human MrgX1 receptor signaling; Q96LB2; MrgX1-HEK293, Fluo-4 calcium flux, FDSS; active compounds read high; B-score at 10 µM; 0.63% of 310,000 active;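 active = plate-corrected calcium response at least 3 library SD above typical, normal starting fluorescence, not activating the receptor alone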;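 also: compound read alongside a low EC10 to EC30 dose of BAM8-22 agonist; peak minus trough fluorescence over baseline measured at the second addition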
MrgX1 agonist = agonists of human MrgX1 receptor; Q96LB2; MrgX1-HEK293 cells, Fluo-4 calcium fluorescence, agonist mode; active compounds read high; B-score at 10 µM; 0.44% of 310,000 active; AID 588627;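 active = calcium response B-score plate-corrected fluorescence ratio at least 3 library SD, with starting fluorescence B-score inside 5 SD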
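Material: MrgX1-expressing HEK293 cells / Dosing: compound as first of three additions / Incubation: overnight seeding, then 1 h dark dye loading / Signal: Fluo-4 NW calcium fluorescence / Evaluation: B-scored fluorescence response ratio / Benchmarks: positive and negative control wells on each plate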
RGS4 inh = human RGS4 inhibition. 0.45% of 310,000 active. HEK293 M3R/RGS4 inducible, Fluo-4 calcium flux; active compounds read high; triggered by carbachol at its EC20. B-score at 10 µM. P49798;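 active = B-score, a plate-corrected calcium signal, over three deviations above library mean, with baseline fluorescence within five deviations of library mean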;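 also: RGS4 expression induced by doxycycline in cells with stable M3 receptor; B-score is computed from the integrated fluorescence ratio over baseline after carbachol; higher B-score means a larger calcium signal and so more RGS4 inhibition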
Target sequence (P49798 whole entry, looked up): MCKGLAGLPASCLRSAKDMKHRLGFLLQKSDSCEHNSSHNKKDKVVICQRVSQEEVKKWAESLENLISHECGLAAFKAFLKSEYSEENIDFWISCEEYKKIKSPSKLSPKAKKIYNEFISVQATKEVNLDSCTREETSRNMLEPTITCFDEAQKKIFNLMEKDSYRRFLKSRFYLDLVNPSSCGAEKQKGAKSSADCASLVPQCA
RGS4 act valid = RGS4 activation, validation assay; shares compounds with RGS4 pot; HEK293 M3R/RGS4 inducible, carbachol calcium flux Fluo4; inhibition, % at 10 µM; 89% of 1,100 active; AID 602282;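 active = inhibition above 3 SD of the buffer control wells, cut at about 41% in these data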;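 also: signal is the integrated peak-minus-minimum Fluo4 fluorescence over baseline ratio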
RGS4 act ctr = counter-screen for RGS4 activators: effect in non-induced cells; 82% of 1,100 active; AID 602283; inhibition, % at 10 µM; shares compounds with RGS4 pot; HEK293 M3R non-induced RGS4, Fluo4 calcium flux; after carbachol challenge at its EC90;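 active = inhibition exceeding 3 SD of buffer-only control wells, cut at about 26% in these data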;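 also: percent drop in integrated peak-minus-baseline over baseline Fluo4 ratio after carbachol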
Numbers without * were called inactive; i = inactive; nt = not tested or not shown. Rows were chosen to be rich in hits. Some 3.5% of all compounds tested hit in one or more screens of this group.

SMILES | MrgX1 antagonist | RGS4 pot | MrgX1 PAM | MrgX1 agonist | RGS4 inh | RGS4 act valid | RGS4 act ctr
Fc1ccc(-n2nnnc2-c2cnc(-c3cccs3)nc2C(F)(F)F)cc1 | i | -9.72* | i | i | i | 73.5* | 44.3*
COc1ccc(C(=O)C2CCCN(C/C=C/c3ccccc3OC)C2)c(OC)c1 (stereo not given) | i | -9.26* | i | i | i | 87.5* | 83.8*
O=C(c1ccc(S(=O)(=O)N2CCOCC2)cc1)N1CCN(c2cccc(Cl)c2)CC1 | i | i | i | i | i | nt | nt
Cc1nn(-c2ccccc2)c(C)c1NC(=O)COC(=O)c1cccc(OC(F)F)c1 | i | -8.37* | i | i | i | 0.0 | 0.0
COc1ccc(C2C=C(C34CC5CC(CC(C5)C3)C4)NC(=S)N2)cc1 (stereo not given) | i | i | i | i | i | nt | nt
COc1ccc(-c2csc(N3CCN(c4cc(C)nc5ccccc45)CC3)n2)cc1OC | i | -8.49* | i | i | i | 92.5* | 86.3*
CCOc1ccc(S(=O)(=O)NC(C)(C)C)cc1-c1nc2c(C(C)(C)C)nn(C)c2c(=O)[nH]1 | i | -10.2* | i | i | i | 76.0* | 46.3*
O=C(NC(=S)Nc1ccc(CN2CCCCC2)cc1)c1cccc(OCc2ccccc2)c1 | i | -7.45* | i | i | i | nt | nt
Cc1ccc(CCC(=O)NCc2ccccc2)o1 | i | -7.77* | i | i | i | 0.0 | 0.0
O=C(NC1(O)C(=O)c2ccccc2C1=O)c1ccc(C(F)(F)F)cc1 | i | -7.64* | i | i | i | 0.0 | 0.0
CCn1c(=O)c(C(=O)Nn2c(C)nc3ccccc3c2=O)c(O)c2ccccc21 | i | i | i | i | i | nt | nt
CNC(=S)N/N=C1\C(=O)c2cccc3cccc1c23 | i | -7.79* | i | i | i | 0.0 | 0.0
COc1ccc(-c2nc3ccccn3c2NCc2ccc3c(c2)OCO3)cc1 | i | -8.62* | i | i | i | 60.5* | 0.0
COc1ccccc1CN1CCC(CNS(=O)(=O)c2cc(-c3onc(C)c3C)ccc2OC)CC1 | i | -7.98* | i | i | i | 90.5* | 64.8*
CCOC(=O)CC(=O)CSc1[nH]c(=O)cc(C)c1C#N | i | i | i | i | i | nt | nt
CC1CCCN(CCOc2cccc(Oc3ccccc3)c2)C1 (stereo not given) | i | -8.64* | i | i | i | 90.5* | 56.8*
Cc1c(C)n(Cc2ccccc2)c2ncnc(NCCCN(C)C)c12 | i | -9.44* | i | i | i | 70.0* | 83.8*
CNC[C@H](O)c1cccc(O)c1 | i | i | i | i | i | nt | nt
CCCCN(C(=O)c1cc2c(s1)CCC2)c1c(N)n(CCCC)c(=O)[nH]c1=O | i | i | i | i | i | nt | nt
Cc1cccc(Cn2cccc2/C=C2/C(=N)N3C=CSC3=NC2=O)c1 | i | i | i | i | i | nt | nt
CC(=O)c1ccc(-n2nncc2-c2ccc([N+](=O)[O-])cc2)cc1 | i | i | i | i | i | nt | nt
COc1ccc(N/C=C2\CCOC2=O)cc1 | i | i | i | i | i | nt | nt
COc1cc2cc(CN(CCc3cccc(C)c3)C(=S)NCCCN3CCOCC3)c(=O)[nH]c2cc1OC | i | i | i | i | i | nt | nt
O=C(O)c1ccccc1NS(=O)(=O)c1ccc(NNC(=S)Nc2ccc(OC(F)F)cc2)c([N+](=O)[O-])c1 | nt | -11.7* | nt | nt | i | 0.0 | 0.0
CC(C)c1cc(-c2cc(C(=O)NCc3ccccc3)on2)nc(NCC2CC2)n1 | i | -8.36* | i | i | i | 92.5* | 92.3*
SMILES | MrgX1 antagonist | RGS4 pot | MrgX1 PAM | MrgX1 agonist | RGS4 inh | RGS4 act valid | RGS4 act ctr
CC(=O)NCCC(=O)Nc1sc2c(c1-c1nc3ccccc3[nH]1)CCCC2 | i | i | i | i | i | nt | nt
S=C(NCCSCc1ccc(Cl)c(Cl)c1)Nc1ccccc1 | i | -8.29* | i | i | i | 90.5* | 70.8*
CCOc1c(OC)ccc2c3c(c(=O)oc12)CCCC3 | i | i | i | i | i | nt | nt
Cc1ccc(C(=O)Nc2nc3ccc(S(C)(=O)=O)cc3s2)o1 | i | i | i | i | i | nt | nt
COc1ccccc1N1CCN(C2CCCN(C(=O)CCC(C)=O)C2)CC1 (stereo not given) | i | i | i | i | i | nt | nt
CCN(C1CCCCC1)S(=O)(=O)c1ccc(S(=O)(=O)N2CCN(CCC#N)CC2)cc1 | i | -9.11* | i | i | i | 90.5* | 64.8*
CC(C)(C)N1C(=O)c2ccccc2NC(=O)N1Cc1ccccc1 | i | i | i | i | i | nt | nt
CCC(=O)N1CCc2cc(S(=O)(=O)NCCC(=O)N3CCN(c4cccc(C)c4)C(C)C3)ccc21 (stereo not given) | i | -8.62* | i | i | i | 64.5* | 83.8*
CCOC(=O)c1ccc(Nc2cc(C)nc(-c3ccccc3O)n2)cc1 | i | -8.26* | i | i | i | 89.5* | 65.8*
Cc1ccc2oc(=O)c3cc(C(=O)NCCCN4CCc5ccccc5C4)sc3c2c1 | i | -7.7* | i | i | i | 51.0* | 83.8*
CN(c1ccccc1)S(=O)(=O)c1cccc(C(=O)NCCc2c[nH]c3ccccc23)c1 | i | -9.16* | i | i | i | 74.0* | 47.8*
CC(=O)c1ccc(N2CCN(CC(O)COC(c3ccccc3)c3ccccc3C)CC2)cc1 (stereo not given) | i | -10.7* | i | i | i | 94.5* | 82.8*
O=C(/C=C/c1ccc(F)cc1)NCc1ccco1 | i | i | i | i | i | nt | nt
CCOC(=O)CN1C(=O)NC(C)(c2ccc(OC(F)F)cc2)C1=O (stereo not given) | i | i | i | i | i | nt | nt
O=C(Nc1ccc(F)cc1Cl)C1CCN(C(=O)Nc2ccccc2)CC1 | i | i | i | i | i | nt | nt
CCCCC1=CC2=CC(=O)C(C)(OC(=O)CC)C(=O)C2=CN1CCc1ccccn1 (stereo not given) | i | i | i | i | i | nt | nt
O=S(=O)(NCc1csc(-c2cccs2)n1)c1cccs1 | i | -8.02* | i | i | i | 0.0 | 0.0
O=C1Nc2ccc([N+](=O)[O-])cc2OC1CCN1CCCC1 (stereo not given) | i | i | 11.7* | i | i | nt | nt
COC(=O)c1ccc(COC(=O)[C@@H]2CC(O)CN2S(=O)(=O)c2ccccc2[N+](=O)[O-])cc1 (stereo not given in full) | i | i | i | i | i | nt | nt
O=C(NNc1cc(C(F)(F)F)nc2ccccc12)Nc1cccc(Cl)c1 | i | i | i | i | i | nt | nt
Cc1ccc(S(=O)(=O)/N=C2\C=C(Nc3cccc(C(=O)O)c3)C(=O)c3ccccc32)cc1 | i | i | i | i | i | nt | nt
